In ChEMBL document CHEMBL3044632, “Synthesis, crystal structure, and biological activity of 4-methyl-1,2,3-thiadiazole-containing 1,2,4-triazolo[3,4-b][1,3,4]thiadiazoles” (J Agric Food Chem, 2010):

Legend:
Tobacco mosaic virus [1] = assay: Antiviral activity against Tobacco mosaic virus (TMV) infected leaves assessed as viral inhibition at 50 ug/mL at 25 degC for 72 hr; assay type: functional
Outline: (§1)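 Systemic acquired resistance induction was assayed in a tobacco–TMV system. The antivirus inhibition ratio was calculated from the average number of viral lesions on inoculated leaves, relative to the corresponding control.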

Phytophthora infestans = assay: Fungicide activity against Phytophthora infestans assessed as growth inhibition at 50 ug/mL at 24 to 26 degC measured after 2 days; assay type: functional; conditions: 48 h, read-out: GI
Fusarium graminearum = assay: Fungicide activity against Fusarium graminearum assessed as growth inhibition at 50 ug/mL at 24 to 26 degC measured after 2 days; assay type: functional; conditions: 48 h, read-out: GI
Mycosphaerella arachidis = assay: Fungicide activity against Mycosphaerella arachidis assessed as growth inhibition at 50 ug/mL at 24 to 26 degC measured after 2 days; assay type: functional; conditions: 48 h, read-out: GI
Fusarium oxysporum = assay: Fungicide activity against Fusarium oxysporum assessed as growth inhibition at 50 ug/mL at 24 to 26 degC measured after 2 days; assay type: functional; conditions: 48 h, read-out: GI
Colletotrichum lagenaria = assay: Fungicide activity against Colletotrichum lagenaria assessed as growth inhibition at 50 ug/mL at 24 to 26 degC measured after 2 days; assay type: functional; conditions: 48 h, read-out: GI
[2] = tested on: Botryosphaeria berengeriana; assay: Fungicide activity against Botryosphaeria berengeriana assessed as growth inhibition at 50 ug/mL at 24 to 26 degC measured after 2 days; assay type: functional; conditions: 48 h, read-out: GI
Alternaria solani = assay: Fungicide activity against Alternaria solani assessed as growth inhibition at 50 ug/mL at 24 to 26 degC measured after 2 days; assay type: functional; conditions: 48 h, read-out: GI
Thanatephorus cucumeris = assay: Fungicide activity against Thanatephorus cucumeris assessed as growth inhibition at 50 ug/mL at 24 to 26 degC measured after 2 days; assay type: functional; conditions: 48 h, read-out: GI
Botrytis cinerea = assay: Fungicide activity against Botryotinia fuckeliana assessed as growth inhibition at 50 ug/mL at 24 to 26 degC measured after 2 days; assay type: functional; conditions: 48 h, read-out: GI
Nicotiana tabacum = assay: Phytotoxicity against Nicotiana tabacum (tobacco) plant at 50 to 500 ug/mL; assay type: organism-based; conditions: in vivo
Cercospora beticola = assay: Fungicide activity against Cercospora beticola assessed as growth inhibition at 50 ug/mL at 24 to 26 degC measured after 2 days; assay type: functional; conditions: 48 h, read-out: GI
Puccinia triticina = assay: Fungicide activity against Puccinia triticina assessed as growth inhibition at 50 ug/mL at 24 to 26 degC measured after 2 days; assay type: functional; conditions: 48 h, read-out: GI
Rhizoctonia solani = assay: Fungicide activity against Rhizoctonia solani Kuhn assessed as growth inhibition at 50 ug/mL at 24 to 26 degC measured after 2 days; assay type: functional; conditions: 48 h, read-out: GI
Tobacco mosaic virus [3] = assay: Antiviral activity against Tobacco mosaic virus (TMV) infected leaves assessed as viral inhibition at 500 ug/mL at 25 degC for 72 hr; assay type: functional; outline: as §1
Tobacco mosaic virus [4] = assay: Antiviral activity against Tobacco mosaic virus (TMV) infected leaves assessed as viral inhibition at 100 ug/mL at 25 degC for 72 hr; assay type: functional; outline: as §1

| SMILES | inhibition at 50 µg/mL (Tobacco mosaic virus [1]) [%] | inhibition of growth at 50 µg/mL (Phytophthora infestans) [%] | inhibition of growth at 50 µg/mL (Fusarium graminearum) [%] | inhibition of growth at 50 µg/mL (Mycosphaerella arachidis) [%] | inhibition of growth at 50 µg/mL (Fusarium oxysporum) [%] | inhibition of growth at 50 µg/mL (Colletotrichum lagenaria) [%] | inhibition of growth at 50 µg/mL [2] [%] | inhibition of growth at 50 µg/mL (Alternaria solani) [%] | inhibition of growth at 50 µg/mL (Thanatephorus cucumeris) [%] | inhibition of growth at 50 µg/mL (Botrytis cinerea) [%] | Activity (Nicotiana tabacum) | inhibition of growth at 50 µg/mL (Cercospora beticola) [%] | inhibition of growth at 50 µg/mL (Puccinia triticina) [%] | inhibition of growth at 50 µg/mL (Rhizoctonia solani) [%] | inhibition at 500 µg/mL (Tobacco mosaic virus [3]) [%] | inhibition at 100 µg/mL (Tobacco mosaic virus [4]) [%] |
| --- | --- | --- | --- | --- | --- | --- | --- | --- | --- | --- | --- | --- | --- | --- | --- | --- |
| Cc1nnsc1C1=NNC2SC(c3c(-c4ccccc4)noc3C)=NN12 (centres undefined) | 14.6 | 7.4 | 27.3 | 30 | 13.8 | 13.6 | 8.9 | 33.3 | 25.4 | 46.2 | Toxic | 10 | – | – | – | – |
| Cc1nnsc1C1=NNC2SC(c3c(Cl)cccc3Cl)=NN12 (centres undefined) | 12.5 | 20 | 14.3 | 23.1 | 13.9 | 20.7 | 37.2 | 23.7 | 42.3 | 64.4 | Toxic | 28.6 | – | – | – | – |
| CCCC1=NN2C(c3snnc3C)=NNC2S1 (centres undefined) | 0 | 75.8 | 75 | 62.1 | 93 | 50 | 40.5 | 34.4 | 77.8 | 84.9 | Toxic | 33.3 | – | – | – | – |
| COc1ccc(C2=NN3C(c4snnc4C)=NNC3S2)cc1 (centres undefined) | 17.9 | 4.8 | – | 7.7 | 44.4 | 18.2 | 7.7 | 0 | 46.4 | – | Toxic | 0 | 10 | 11.1 | – | – |
| Cc1nnsc1C1=NNC2SC(c3ccco3)=NN12 (centres undefined) | – | 14.7 | – | 36.4 | 22.2 | 0 | 29 | 43.3 | 45.1 | – | Toxic | 42.9 | 21 | – | 23.5 | 20 |
| Cc1nnsc1C1=NNC2SC(c3ccc(F)cc3)=NN12 (centres undefined) | 0 | 15.6 | 14.3 | 33.1 | 9.3 | 10.3 | 18.6 | 26.3 | 11.3 | 53.3 | Toxic | 7.1 | – | – | – | – |
| Cc1nnsc1C1=NNC2SC(/C=C/c3ccccc3)=NN12 (centres undefined) | – | 18.2 | 17.5 | 27.6 | 9.1 | 26.9 | 40.5 | 31.3 | 33.3 | 81.8 | Toxic | 13.3 | – | – | 27.8 | 16.7 |
| Cc1nnsc1C1=NNC2SC(c3ccncc3)=NN12 (centres undefined) | 27 | 0 | – | 23.1 | 44.4 | 27.3 | 7.7 | 9.5 | 44.6 | – | Toxic | 0 | 10 | 5.7 | – | – |
| Cc1nnsc1C1=NNC2SC(CCl)=NN12 (centres undefined) | 29.2 | 11.4 | 33.3 | 34.8 | 25 | 4.3 | 33.3 | 23.8 | 38.4 | 65.2 | Toxic | 21.4 | – | – | – | – |
